Cneo AK release – Cryptococcus neoformans lysis via adenylate kinase release; lysis activity, % at 15 µM; 360,000 compounds, 0.2% hits; C. neoformans lysis, adenylate kinase release luminescence, 4 h; normalised: neutral wells 0, clomiphene wells 100;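 active means mean lysis activity across replicates of at least 80%, whatever share of replicates individually reach that level; inactive means mean lysis activity below 80%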
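Material: C. neoformans cells; Schedule: 4 h static compound exposure, 37 °C, read 1 h post-reagent; Measured by: adenylate kinase release luminescence; Read-out: signal increase indicating cell lysis; Controls: Clomiphene as positive lysis control.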
DENV2 CPE – protects cells from dengue virus 2 cytopathic effect | DENV2-infected cells, cytopathic effect rescue, plate reader | 350,000 compounds, 1.7% hits | CPE inhibition, % at 9.99 µM; in the data active means CPE inhibition above about 20%, passing the limit was not always enough; inconclusive means no clear call, values can overlap the other calls; tested in BHK-21 cells;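 further: 0% = median of neutral control wells and 100% = median of positive control wells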
E-selectin induc – induces E-selectin expression in human endothelial cells | P16581 | HUVEC E-selectin immunofluorescence imaging; normalized: neutral wells 0, TNF-alpha wells 100 | activation, % at 7.58 µM | 260,000 compounds, 0.37% hits;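 active means mean E-selectin-positive cell signal at least 10% of the positive control, reached in at least 60% of replicates, without over 20% cell loss; inconclusive means no rule given, readout overlaps actives, possibly toxicity-flagged; inactive means the rest, including those meeting only one limit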
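Assay system: HUVEC, human umbilical vein endothelial cells / Amount: 3,000 HUVEC/well / Controls: TNF-alpha positive control, DMSO neutral control / Compound dosing: single concentration / Medium: EGM-2 over gelatin coat / Evaluation: percent E-selectin-positive cells / Signal: immunofluorescence imaging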
Ecoli rRNA inh – inhibitors of bacterial rRNA selective over humanized ribosomes. 350,000 compounds, 1.6% hits. GFP signal change (wild-type ribosome), % (concentration not given with the values). E. coli WT GFP vs humanized-ribosome RFP mutants, fluorescence, 24 h; stronger effect = lower value; DMSO median 0, no signal -100. AID 720706;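 active means significant combined selectivity score with lowered wild-type GFP, culture density cut under 30%, mutant RFP and density less affected; inactive means any of these conditions unmet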
miR-122 sensor – blocks miR-122 activity in Huh7 sensor cells; Huh7 miR-122 Renilla luciferase sensor, 48 h; neutral wells = 0, positive control = 100; 340,000 compounds, 0.3% hits; activation (reporter increase), % at 12.5 µM;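 active means mean replicate activation score at least 90 and every replicate individually at or above 90; inconclusive means only one of the two criteria met; inactive means neither criterion met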;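 further: higher luciferase means less miR-122 activity so hits act as miR-122 inhibitors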
Active calls of the source: *; ? = inconclusive; · = no result shown; [ ] = remark or other dose. Most compounds without a hit are left out; they make up all but 3.1% or so of the library.

SMILES | Cneo AK release | DENV2 CPE | E-selectin induc | Ecoli rRNA inh | miR-122 sensor
COc1ccc(N2CCN(Cc3nc4c(c(=O)[nH]c(=O)n4C)n3Cc3cccc(Cl)c3)CC2)cc1 | 1 | 98* | 0 | 5 | -7
C=CCc1ccc(OCCCNCc2ccccc2)c(OC)c1 | 0 | 43* | · | -4 | 0
C[C@@H]1CN([C@H](C)CO)C(=O)c2cc(NC(=O)Nc3ccc(C(F)(F)F)cc3)ccc2O[C@@H]1CN(C)Cc1ccc(Cl)c(Cl)c1 | -2 | 46* | -3 | 3 | -3[16.7 µM]
C[C@@H]1CN([C@H](C)CO)C(=O)c2cccc(NS(C)(=O)=O)c2O[C@@H]1CN(C)S(=O)(=O)c1ccc(F)cc1 | · | · | 0 | 4 | 7[16.7 µM]
CNC(=O)C[C@@H]1CC[C@@H]2[C@@H](COc3ccc(NC(=O)c4cccc(OC)c4)cc3C(=O)N2C)O1 | 0 | -3 | 0 | 2 | 0[16.7 µM]
CC(C)CCn1c(=O)c2ccccc2c2ccccc2c1=O | · | · | · | · | -4
OCC[C@H]1C[C@@H](O)[C@H](O)[C@]2(Cc3ccccc3CCO2)O1 | 1 | 47* | 0 | 3 | ·
Cc1noc(C)c1S(=O)(=O)N(C)C[C@@H]1OCCCC[C@@H](C)Oc2ccc(NS(=O)(=O)c3ccc(Cl)cc3)cc2C(=O)N([C@H](C)CO)C[C@H]1C | -1 | 31* | 0 | 0 | -8[16.7 µM]
c1ccc(CCCNCCCn2cnc3c(OCc4ccccc4)ncnc32)cc1 | -1 | -3 | · | · | -34
COCC(=O)Nc1ccc2c(c1)C(=O)N(C)C[C@@H](OC)[C@@H](C)CN(C(=O)c1ccccn1)[C@H](C)CO2 | 0 | 23* | 0 | 0 | ·
C=CCn1c(Sc2ncc([N+](=O)[O-])s2)n[nH]c1=O | 1 | 1 | -1 | -28* | ·
O=C(Nc1ccccc1N1CCN(C(=O)c2ccccc2)CC1)c1ccc([N+](=O)[O-])o1 | 2 | 5 | · | -25* | 2
C[C@@H]1CN([C@@H](C)CO)C(=O)c2cccc(NC(=O)C3CC3)c2O[C@@H]1CN(C)Cc1ccc(Cl)c(Cl)c1 | 1 | 7 | 0 | 2 | 8[16.7 µM]
O=C(CSc1ccc2ccccc2c1)Nc1ccncc1 | 0 | -3 | · | -50 | -1
COc1ccc(N2CCN(Cc3nc(-c4ccccc4)no3)CC2)cc1 | · | -1 | 1 | -19* | ·
O=C(C[C@H]1CC[C@H](NC(=O)C2CCOCC2)[C@@H](CO)O1)NCC1CC1 | · | 34* | -1 | -1 | ·
O=C(Cc1cccc(C(F)(F)F)c1)Nc1cccc(S(=O)(=O)N2CCCC2)c1 | -3 | -2 | 0 | 4 | ·
N[C@H]1CC[C@H](CCn2cc(C3CC3)nn2)O[C@@H]1CO | · | 14 | 0 | 2 | ·
C[C@@H]1CN([C@@H](C)CO)C(=O)c2cc(NC(=O)CCCN(C)C)ccc2O[C@@H](C)CCCCO[C@H]1CN(C)S(=O)(=O)c1cccs1 | 1 | 1 | 0 | 1 | -1[16.7 µM]
COc1ccc(NC(=O)Nc2cccc3c2O[C@@H](CN(C)Cc2ccccc2)[C@H](C)CN([C@H](C)CO)C3=O)cc1 | -2 | 10 | 0 | -5 | -6[16.7 µM]
CC(C)C(=O)Nc1nnc(NC(=S)Nc2ccccc2)s1 | -5 | 5 | · | -34* | -3
COc1ccc(/C=C(\CC(=O)O)c2nc3ccccc3s2)cc1O | 0 | 3 | 1 | -25* | -9
O=C(CCN1CCCCC1)N[C@H]1CC[C@@H](CCNS(=O)(=O)c2ccc(Cl)cc2)O[C@H]1CO | 7 | 19 | -2 | -1 | ·
C[C@H]1CN([C@@H](C)CO)C(=O)c2cccc(NC(=O)c3nc4ccccc4s3)c2O[C@H]1CN(C)Cc1ccc(C(=O)Nc2ccccc2N)cc1 | · | · | 1 | -6 | 31[16.7 µM]
Cc1ccc(S(=O)(=O)NC(=O)C2(C)CCN2C(=O)Cc2cccs2)cc1 (stereo not drawn) | 0 | 49* | 0 | 12 | -3
COc1ccc2c3c([nH]c2c1)[C@@H](CO)N(C(=O)CN(C)C)CC31CN(CC2CCCC2)C1 | · | 28* | 0 | 4 | ·
Cn1ccc2c(-c3ccc(C(C)(C)C)cc3)cc3c(c21)C1CCC3C1 (stereo not drawn) | -1 | 21* | 0 | 6 | 2

Assay outcomes (PubChem BioAssay)
